Test results taken from ChEMBL document CHEMBL3286180, “Efficacious inhaled PDE4 inhibitors with low emetic potential and long duration of action for the treatment of COPD” (J Med Chem, 2014).
Values after ≈ are worked out from the molar mass of the structure shown. Active and inactive are the calls of the source. The rule behind the calls is not given here.

Columns and labels:
[1] = tested on: Rattus norvegicus; assay: Antiinflammatory activity in Sprague-Dawley rat assessed as inhibition of LPS-induced bronchoalveolar lavage neutrophils at 0.03 to 3 mg/ml, inhalation administered as nebulized suspension; type: functional, organism-based
In short: (§1)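 Rats were given the compound as an aqueous nebulized aerosol by nose-only inhalation 30 min before LPS challenge. Dose is expressed as mg/mL nebulizer concentration. Lung neutrophilia was the readout, and terminal lung concentration (nM) was measured. Groups held 8−10 animals per treatment.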

[2] = tested on: Rattus norvegicus; assay: Antiinflammatory activity in Sprague-Dawley rat assessed as inhibition of LPS-induced bronchoalveolar lavage neutrophils at 145 to 5238 particles/cm'3, inhalation administered as dry powder; type: functional, organism-based
[3] = tested on: Rattus norvegicus; assay: Antiinflammatory activity in Sprague-Dawley rat assessed as inhibition of LPS-induced bronchoalveolar lavage neutrophils at lung exposure 1000 to 6000 particles/cm'3, inhalation administered as dry powder; type: functional, organism-based
[4] = target: T1, 3',5'-cyclic-AMP phosphodiesterase 4B (Homo sapiens, UniProt Q07343); assay: Inhibition of human recombinant PDE4B using [3H]cAMP by packard topcount scintillation counting analysis
[5] = tested on: PBMC; assay: Antiinflammatory activity in human PBMC assessed as inhibition of LPS-induced TNFalpha production after 20 hrs by fluorescence linked immunosorbant assay; type: functional, cell-based
[6] = Fraction unbound in human plasma; type: ADME, cell-free
[7] = Fraction unbound in rat plasma; type: ADME, cell-free
[8] = Aqueous solubility of the compound at pH 7.4; type: physicochemical; conditions: aqueous medium
[9] = Lipophilicity, log D of the compound; type: physicochemical; conditions: octanol/water
[10] = Intrinsic clearance in human liver microsomes; type: ADME; conditions: read-out: CLH
[11] = Intrinsic clearance in rat hepatocytes measured per 10^6 cells; type: ADME, cell-based, Hepatocyte; conditions: read-out: CLH
[12] = Clearance in rat at 1 mg/kg, iv; type: ADME, organism-based; set-up: dose 1 mg/kg, route intravenous; conditions: in vivo
In short: (§2)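 Rat pharmacokinetics were run at 1 mg/kg, given iv or by intratracheal instillation, with 2−3 animals per study.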

[13] = Volume of distribution at steady state in rat at 1 mg/kg, iv; type: ADME, organism-based; set-up: dose 1 mg/kg, route intravenous; conditions: in vivo, read-out: Vdss
[14] = Half life in rat at 1 mg/kg, iv; type: ADME, organism-based; set-up: dose 1 mg/kg, route intravenous; conditions: in vivo; in short: as §2
[15] = tested on: Rattus norvegicus; assay: Antiinflammatory activity in Sprague-Dawley rat assessed as inhibition of LPS-induced bronchoalveolar lavage neutrophils measured as LPS duration at 0.03 to 3 mg/ml, inhalation administered as nebulized suspension; type: functional, organism-based
In short: (§3)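 Duration protocol: rats received a nose-only inhalation of nebulized aqueous compound solution 12 h before LPS challenge. Dose is expressed as mg/mL nebulizer concentration. Readout was LPS-induced pulmonary neutrophilia, with terminal lung concentration (nM) measured. Groups held 8−10 animals per treatment.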

[16] = tested on: Blood; assay: tissue or blood; conditions: Rattus norvegicus, 20 h, read-out: pIC50 (converted)
[17] = Clearance in dog; type: ADME, organism-based, Canis lupus familiaris; conditions: in vivo
[18] = target: Voltage-gated inwardly rectifying potassium channel KCNH2 (Homo sapiens, UniProt Q12809); assay: Inhibition of human ERG
[19] = tested on: Blood; assay: Antiinflammatory activity in human whole blood assessed as inhibition of LPS-induced TNFalpha production after 20 hrs by ELISA; type: functional, tissue-based
[20] = Half life in rat at 1 mg/kg, it; type: ADME, organism-based; set-up: dose 1 mg/kg, route endotracheal; conditions: in vivo, inhaled or intranasal; in short: as §2
[21] = tested on: Rattus norvegicus; assay: Apparent volume of distribution in rat at 1 mg/kg, iv; type: ADME, organism-based; set-up: dose 1 mg/kg, route intravenous; conditions: in vivo; in short: as §2
[22] = tested on: Rattus norvegicus; assay: Antiinflammatory activity in nasally dosed Sprague-Dawley rat assessed as inhibition of LPS-induced bronchoalveolar lavage neutrophils measured as nebulizer concentration administered as […]; type: functional
In short: (§4)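 ED80 was derived from the nose-only nebulized-solution dose response in rats dosed 30 min before LPS challenge, with neutrophilia as the readout. ED80 is given as nebulizer concentration, as the matching terminal total lung concentration, and as lung deposited dose estimated from measured filter sample and terminal lung levels.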

[23] = target: 3',5'-cyclic-AMP phosphodiesterase 4D (Homo sapiens, UniProt Q08499); assay: Inhibition of human PDE4D using [3H]cAMP by packard topcount scintillation counting analysis
[24] = target: 3',5'-cyclic-AMP phosphodiesterase 4A (Homo sapiens, UniProt P27815); assay: Inhibition of human PDE4A1A using [3H]cAMP by packard topcount scintillation counting analysis
[25] = target: T1, 3',5'-cyclic-AMP phosphodiesterase 4B; assay: Inhibition of human recombinant PDE4B at high-affinity rolipram binding site
[26] = Volume of distribution at steady state in dog; type: ADME, organism-based, Canis lupus familiaris; conditions: in vivo, read-out: Vdss
[27] = Apparent volume of distribution in dog; type: ADME, organism-based, Canis lupus familiaris; conditions: in vivo, read-out: Vz/F
[28] = Oral bioavailability in dog; type: ADME, organism-based, Canis lupus familiaris; conditions: in vivo
[29] = Half life in dog; type: ADME, organism-based, Canis lupus familiaris; conditions: in vivo
[30] = tested on: Rattus norvegicus; assay: Antiinflammatory activity in nasally dosed Sprague-Dawley rat assessed as inhibition of LPS-induced bronchoalveolar lavage neutrophils measured as lung concentration administered as […]; type: functional; in short: as §4
[31] = tested on: Rattus norvegicus; assay: Antiinflammatory activity in nasally dosed Sprague-Dawley rat assessed as inhibition of LPS-induced bronchoalveolar lavage neutrophils measured as lung deposited dose administered as […]; type: functional; in short: as §4
[32] = Lipophilicity, log K of the compound; type: physicochemical; conditions: octanol/water
[33] = tested on: Rattus norvegicus; assay: Antiinflammatory activity in Sprague-Dawley rat assessed as inhibition of LPS-induced bronchoalveolar lavage neutrophils measured as terminal lung concentration at 0.003 mg/ml, inhalation administered as nebulized suspension; type: functional; in short: as §1
[34] = tested on: Rattus norvegicus; assay: Antiinflammatory activity in Sprague-Dawley rat assessed as inhibition of LPS-induced bronchoalveolar lavage neutrophils measured as terminal lung concentration at 0.01 mg/ml, inhalation administered as nebulized suspension; type: functional; in short: as §1
[35] = tested on: Rattus norvegicus; assay: Antiinflammatory activity in Sprague-Dawley rat assessed as inhibition of LPS-induced bronchoalveolar lavage neutrophils measured as terminal lung concentration at 0.03 mg/ml, inhalation administered as nebulized suspension; type: functional; in short: as §1
[36] = tested on: Rattus norvegicus; assay: Antiinflammatory activity in Sprague-Dawley rat assessed as inhibition of LPS-induced bronchoalveolar lavage neutrophils measured as terminal lung concentration at 0.1 mg/ml, inhalation administered as nebulized suspension; type: functional; in short: as §1
[37] = tested on: Rattus norvegicus; assay: Antiinflammatory activity in Sprague-Dawley rat assessed as inhibition of LPS-induced bronchoalveolar lavage neutrophils measured as terminal lung concentration at 0.03 mg/ml, inhalation administered as […] treated 12 hrs before LPS; type: functional; in short: as §3
[38] = tested on: Rattus norvegicus; assay: Antiinflammatory activity in Sprague-Dawley rat assessed as inhibition of LPS-induced bronchoalveolar lavage neutrophils measured as terminal lung concentration at 0.1 mg/ml, inhalation administered as […] treated 12 hrs before LPS; type: functional; in short: as §3
[39] = tested on: Rattus norvegicus; assay: Antiinflammatory activity in Sprague-Dawley rat assessed as inhibition of LPS-induced bronchoalveolar lavage neutrophils measured as terminal lung concentration at 0.3 mg/ml, inhalation administered as nebulized suspension treated 12 hrs before LPS; type: functional; conditions: in the assay text read “nebulized solution” for “nebulized suspension”; in short: as §3
[40] = target: T2, 3',5'-cyclic-AMP phosphodiesterase 4B (Rattus norvegicus, UniProt P14646)
T2 sequence (P14646 whole entry): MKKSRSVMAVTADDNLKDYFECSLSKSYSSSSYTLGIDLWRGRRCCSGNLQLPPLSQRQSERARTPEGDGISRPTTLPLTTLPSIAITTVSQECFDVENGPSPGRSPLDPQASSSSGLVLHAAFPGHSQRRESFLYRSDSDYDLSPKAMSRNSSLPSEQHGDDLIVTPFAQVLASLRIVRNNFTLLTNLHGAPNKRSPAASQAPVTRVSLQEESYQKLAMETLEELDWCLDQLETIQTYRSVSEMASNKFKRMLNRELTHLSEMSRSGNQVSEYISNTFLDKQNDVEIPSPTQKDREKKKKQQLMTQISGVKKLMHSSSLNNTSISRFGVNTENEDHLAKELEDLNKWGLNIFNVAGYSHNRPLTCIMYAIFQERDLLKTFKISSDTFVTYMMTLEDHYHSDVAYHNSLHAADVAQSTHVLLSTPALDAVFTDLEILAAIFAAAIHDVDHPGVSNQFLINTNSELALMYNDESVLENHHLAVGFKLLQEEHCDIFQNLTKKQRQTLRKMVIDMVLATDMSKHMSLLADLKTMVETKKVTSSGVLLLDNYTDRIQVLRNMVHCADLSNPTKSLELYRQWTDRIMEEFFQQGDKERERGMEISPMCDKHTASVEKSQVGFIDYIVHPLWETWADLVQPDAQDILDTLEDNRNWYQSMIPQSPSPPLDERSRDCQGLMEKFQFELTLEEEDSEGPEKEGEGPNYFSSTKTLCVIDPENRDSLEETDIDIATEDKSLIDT

T1 sequence (Q07343 whole entry): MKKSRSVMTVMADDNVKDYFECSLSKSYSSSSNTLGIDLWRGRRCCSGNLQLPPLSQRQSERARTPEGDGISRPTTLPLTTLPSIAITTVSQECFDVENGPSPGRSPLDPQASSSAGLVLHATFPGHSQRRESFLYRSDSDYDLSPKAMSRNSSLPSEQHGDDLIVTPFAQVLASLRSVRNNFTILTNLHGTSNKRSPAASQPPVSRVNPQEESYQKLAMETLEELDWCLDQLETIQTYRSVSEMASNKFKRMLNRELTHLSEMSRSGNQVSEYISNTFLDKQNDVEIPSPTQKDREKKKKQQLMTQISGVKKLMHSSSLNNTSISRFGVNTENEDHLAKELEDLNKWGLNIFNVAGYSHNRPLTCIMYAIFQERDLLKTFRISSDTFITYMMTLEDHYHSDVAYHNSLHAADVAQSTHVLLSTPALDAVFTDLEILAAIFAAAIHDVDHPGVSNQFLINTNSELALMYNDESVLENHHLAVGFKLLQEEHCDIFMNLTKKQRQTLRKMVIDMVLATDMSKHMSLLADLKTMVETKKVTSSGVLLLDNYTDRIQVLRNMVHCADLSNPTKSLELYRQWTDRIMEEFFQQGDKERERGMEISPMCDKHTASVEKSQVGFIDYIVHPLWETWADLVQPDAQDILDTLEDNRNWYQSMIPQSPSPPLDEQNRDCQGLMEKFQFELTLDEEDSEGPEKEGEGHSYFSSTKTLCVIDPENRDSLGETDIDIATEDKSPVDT
Chain of 3',5'-cyclic-AMP phosphodiesterase 4A (P27815 whole entry): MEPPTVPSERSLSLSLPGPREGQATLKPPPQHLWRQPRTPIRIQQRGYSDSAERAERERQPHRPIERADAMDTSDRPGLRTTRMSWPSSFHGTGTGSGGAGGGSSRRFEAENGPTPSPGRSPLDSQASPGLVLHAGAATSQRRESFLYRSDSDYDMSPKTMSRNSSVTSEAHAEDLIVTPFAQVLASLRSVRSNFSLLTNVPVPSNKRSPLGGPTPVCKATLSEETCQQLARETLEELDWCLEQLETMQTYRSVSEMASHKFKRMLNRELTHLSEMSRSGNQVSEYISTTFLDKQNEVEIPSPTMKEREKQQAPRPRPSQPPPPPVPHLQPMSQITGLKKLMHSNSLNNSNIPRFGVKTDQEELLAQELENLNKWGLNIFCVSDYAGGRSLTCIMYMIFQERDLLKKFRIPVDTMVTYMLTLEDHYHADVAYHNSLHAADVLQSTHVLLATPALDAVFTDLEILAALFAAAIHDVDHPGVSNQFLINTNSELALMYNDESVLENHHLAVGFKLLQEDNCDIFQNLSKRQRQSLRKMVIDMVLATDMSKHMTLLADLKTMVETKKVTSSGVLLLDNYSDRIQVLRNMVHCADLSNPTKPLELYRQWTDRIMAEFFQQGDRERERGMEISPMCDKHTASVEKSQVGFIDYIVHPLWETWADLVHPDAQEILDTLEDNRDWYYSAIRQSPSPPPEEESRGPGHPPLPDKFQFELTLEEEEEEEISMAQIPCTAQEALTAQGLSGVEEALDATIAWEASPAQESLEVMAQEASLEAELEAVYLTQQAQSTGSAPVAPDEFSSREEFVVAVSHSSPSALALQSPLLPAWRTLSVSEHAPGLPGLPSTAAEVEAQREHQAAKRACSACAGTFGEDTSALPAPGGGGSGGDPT
Chain of Voltage-gated inwardly rectifying potassium channel KCNH2 (Q12809 whole entry): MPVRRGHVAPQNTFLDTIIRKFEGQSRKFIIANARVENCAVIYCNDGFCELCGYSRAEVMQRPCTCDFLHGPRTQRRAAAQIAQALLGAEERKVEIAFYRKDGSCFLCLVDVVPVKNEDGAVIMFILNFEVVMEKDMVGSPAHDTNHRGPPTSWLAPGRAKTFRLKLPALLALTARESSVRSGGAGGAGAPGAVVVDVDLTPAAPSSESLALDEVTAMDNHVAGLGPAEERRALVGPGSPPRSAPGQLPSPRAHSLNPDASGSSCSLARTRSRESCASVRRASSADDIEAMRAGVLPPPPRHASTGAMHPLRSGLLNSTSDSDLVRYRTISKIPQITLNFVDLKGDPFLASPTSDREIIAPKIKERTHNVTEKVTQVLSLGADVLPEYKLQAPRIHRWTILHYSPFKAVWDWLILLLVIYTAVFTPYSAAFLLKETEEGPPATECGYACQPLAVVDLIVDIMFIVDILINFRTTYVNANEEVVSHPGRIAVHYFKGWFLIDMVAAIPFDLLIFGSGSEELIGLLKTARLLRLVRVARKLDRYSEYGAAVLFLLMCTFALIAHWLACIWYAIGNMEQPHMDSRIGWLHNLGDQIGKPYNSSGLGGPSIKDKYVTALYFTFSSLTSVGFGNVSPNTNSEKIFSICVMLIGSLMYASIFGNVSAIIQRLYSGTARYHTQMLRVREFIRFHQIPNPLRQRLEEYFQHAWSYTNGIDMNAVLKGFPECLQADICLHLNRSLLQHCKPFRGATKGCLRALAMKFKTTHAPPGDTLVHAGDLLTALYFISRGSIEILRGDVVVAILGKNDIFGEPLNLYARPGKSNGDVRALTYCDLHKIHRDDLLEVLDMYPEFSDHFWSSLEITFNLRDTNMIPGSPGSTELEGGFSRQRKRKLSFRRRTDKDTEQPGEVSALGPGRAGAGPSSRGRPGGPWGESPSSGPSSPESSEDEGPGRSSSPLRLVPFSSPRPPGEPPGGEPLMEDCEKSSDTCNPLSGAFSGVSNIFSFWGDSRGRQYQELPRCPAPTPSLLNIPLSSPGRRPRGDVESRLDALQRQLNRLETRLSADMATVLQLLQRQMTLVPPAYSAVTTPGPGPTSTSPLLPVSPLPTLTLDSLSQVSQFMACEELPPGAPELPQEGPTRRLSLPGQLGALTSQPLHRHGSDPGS
Chain of 3',5'-cyclic-AMP phosphodiesterase 4D (Q08499 whole entry): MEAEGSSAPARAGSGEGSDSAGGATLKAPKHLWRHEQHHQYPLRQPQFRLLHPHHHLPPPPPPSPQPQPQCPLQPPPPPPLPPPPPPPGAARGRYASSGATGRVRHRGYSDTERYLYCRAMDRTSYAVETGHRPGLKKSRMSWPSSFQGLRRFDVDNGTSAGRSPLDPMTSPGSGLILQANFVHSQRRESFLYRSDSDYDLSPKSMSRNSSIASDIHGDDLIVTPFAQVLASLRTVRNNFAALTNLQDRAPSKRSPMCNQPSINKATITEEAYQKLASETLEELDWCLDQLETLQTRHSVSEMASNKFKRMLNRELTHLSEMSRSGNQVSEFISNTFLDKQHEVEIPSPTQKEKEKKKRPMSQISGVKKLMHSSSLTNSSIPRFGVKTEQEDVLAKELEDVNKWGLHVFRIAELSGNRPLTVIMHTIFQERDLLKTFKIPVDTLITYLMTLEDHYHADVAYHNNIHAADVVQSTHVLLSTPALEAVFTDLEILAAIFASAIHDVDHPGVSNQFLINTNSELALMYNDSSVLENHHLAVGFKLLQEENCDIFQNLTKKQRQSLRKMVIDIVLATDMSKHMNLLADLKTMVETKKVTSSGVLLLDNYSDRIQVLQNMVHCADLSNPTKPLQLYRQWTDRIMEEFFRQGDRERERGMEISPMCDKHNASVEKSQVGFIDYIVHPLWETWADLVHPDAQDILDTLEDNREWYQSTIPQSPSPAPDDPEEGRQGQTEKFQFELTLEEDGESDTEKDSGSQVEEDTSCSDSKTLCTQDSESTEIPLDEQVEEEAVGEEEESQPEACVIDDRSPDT

Compound: Cc1ccc(O)c(C(=O)N[C@H]2CC[C@@H](NC(=O)c3cc(F)cnc3Oc3ccc(F)c(F)c3)CC2)c1 [UK-500001]
- inhibition [1]: inactive
- inhibition [2]: Active
- inhibition [3]: Active
- IC50 [4]: 0.631 nM
- IC50 [5]: 3.98 nM
- fraction unbound [6]: 0.0017
- fraction unbound [7]: 0.017
- solubility [8]: < 1 µM
- logD [9]: 4.4
- microsomal CLint [10]: 116 µL/min/mg
- hepatocyte CLint [11]: 76 µL/min/1e6 cells
- clearance [12]: 97 mL/min/kg
- Vd [13]: 22 L/kg
- half-life [14]: 7.6 h
- inhibition [15]: inactive
- IC50 [16]: 39.8 nM

Compound: Cc1csc(C(=O)N[C@H]2CC[C@@H](NC(=O)c3cc(F)cnc3Oc3cccc(-c4ccc(CN5C[C@@H](C)N[C@@H](C)C5)cc4CN4CCOCC4)c3)CC2)n1
- clearance [17]: 34 mL/min/kg
- IC50 [18]: 20000 nM
- IC50 [4]: 0.0251 nM
- IC50 [5]: 0.02 nM
- IC50 [19]: 0.316 nM
- fraction unbound [6]: 0.045
- fraction unbound [7]: 0.23
- logD [9]: 1.9
- microsomal CLint [10]: > 150 µL/min/mg
- hepatocyte CLint [11]: 10 µL/min/1e6 cells
- clearance [12]: 44 mL/min/kg
- Vd [13]: 18 L/kg
- half-life [14]: 7 h
- half-life [20]: 8 h
- Vz/F [21]: 27 L/kg
- ED80 [22]: 20 µg/mL (≈ 26.5 µM)
- IC50 [23]: 0.02 nM
- IC50 [24]: < 10 nM
- IC50 [25]: < 10 nM
- Vd [26]: 26 L/kg
- Vd/F [27]: 44 L/kg
- bioavailability [28]: 16%
- half-life [29]: 15 h
- ED80 [30]: 23 nM
- ED80 [31]: 0.2 µg/kg
- log K [32]: 1.32
- Activity [33]: 2 nM
- Activity [34]: 12 nM
- Activity [35]: 30 nM
- Activity [36]: 90 nM
- Activity [37]: 7 nM
- Activity [38]: 22 nM
- Activity [39]: 57 nM
- IC50 [40]: 0.02 nM
